Laboratory results taken from ChEMBL document CHEMBL3098119, “Exploring naphthyl-carbohydrazides as inhibitors of influenza A viruses” (Eur J Med Chem, 2014).
Activity calls are given as the source filed them. The calls are words filed in the database; no cut-off is given here.

Tests used:
Influenza A virus [1] = experiment: Antiviral activity against Influenza A virus (A/udorn/307/1972 H3N2) infected in MDCK cells assessed as reduction in viral RNA titer at 4 to 8 uM after 24 hrs by RT-qPCR analysis; format: functional, organism-based
How it was run: (§1)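 Infection was the same: MDCK, Ud virus at moi 0.001 PFU/cell, 1 h adsorption, then compound at 4 or 8 μM in 1% DMSO medium. Supernatant was sampled at 24, 36 and 48 h. Neuraminidase-segment vRNA was reverse transcribed in duplicate (forward primer 1.25 μM, 12 h, 37 C), then amplified by probe qPCR in duplicate (primers 0.8 μM, probe 0.24 μM, 50 cycles). Results were normalized to the start of infection.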

Influenza A virus [2] = experiment: Antiviral activity against Influenza A virus (A/udorn/307/1972 H3N2) infected in MDCK cells assessed as inhibition of viral replication at 4 to 8 uM after 24 hrs by hemagglutination assay; format: functional, organism-based
How it was run: (§2)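 MDCK cells infected with Ud virus at moi 0.001 PFU/cell. After 1 h adsorption, compound was added at 4 or 8 μM in medium containing 1% DMSO. Medium aliquots were taken at 24, 36 and 48 h and assayed for hemagglutinin (HA) titre. Infected cells without inhibitor served as the control.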

Influenza A virus [3] = experiment: Antiviral activity against Influenza A virus (A/udorn/307/1972 H3N2) infected in MDCK cells assessed as reduction in viral RNA titer at 4 uM after 36 to 48 hrs by RT-qPCR analysis; format: functional, organism-based; how it was run: as §1
Influenza A virus [4] = experiment: Antiviral activity against Influenza A virus (A/udorn/307/1972 H3N2) infected in MDCK cells assessed as inhibition of viral replication at 4 uM after 36 to 48 hrs by hemagglutination assay; format: functional, organism-based; how it was run: as §2
Influenza A virus [5] = experiment: Antiviral activity against Influenza A virus (A/udorn/307/1972 H3N2) infected in MDCK cells assessed as reduction in viral RNA titer at 8 uM after 24 to 48 hrs by RT-qPCR analysis; format: functional, organism-based; how it was run: as §1
Influenza A virus [6] = experiment: Antiviral activity against Influenza A virus (A/udorn/307/1972 H3N2) infected in MDCK cells assessed as inhibition of viral replication at 8 uM after 24 to 48 hrs by hemagglutination assay; format: functional, organism-based; how it was run: as §2
Influenza A virus [7] = experiment: Antiviral activity against Influenza A virus (A/udorn/307/1972 H3N2) infected in MDCK cells assessed as reduction in viral RNA titer at 4 uM after 48 hrs by RT-qPCR analysis; format: functional, organism-based; how it was run: as §1
Influenza A virus [8] = experiment: Antiviral activity against Influenza A virus (A/udorn/307/1972 H3N2) infected in MDCK cells assessed as inhibition of viral replication at 4 uM after 48 hrs by hemagglutination assay; format: functional, organism-based; how it was run: as §2
Influenza A virus [9] = experiment: Antiviral activity against Influenza A virus (A/udorn/307/1972 H3N2) infected in MDCK cells assessed as reduction in viral RNA titer at 4 uM after 36 hrs by RT-qPCR analysis; format: functional, organism-based; how it was run: as §1
Influenza A virus [10] = experiment: Antiviral activity against Influenza A virus (A/udorn/307/1972 H3N2) infected in MDCK cells assessed as inhibition of viral replication at 4 uM after 36 hrs by hemagglutination assay; format: functional, organism-based; how it was run: as §2
MDCK = experiment: Cytotoxicity against MDCK cells infected with Influenza A virus (A/udorn/307/1972 H3N2) at 4 uM after 24 to 48 hrs by CellTiter-Glo cell viability assay; format: cell-based, Canis lupus familiaris; settings: dog
How it was run: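 CellTiter-Glo ATP luminescence was measured in MDCK cells infected with Ud virus at low multiplicity, with or without 4 μM compound. Cells were lysed at several times over the 48 h infection.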

Influenza A virus [11] = experiment: Antiviral activity against Influenza A virus (A/udorn/307/1972 H3N2) infected in MDCK cells assessed as reduction in viral RNA titer up to 6.5 hrs by RT-qPCR analysis; format: functional, organism-based
Influenza A virus [12] = experiment: Antiviral activity against Influenza A virus (A/udorn/307/1972 H3N2) infected in MDCK cells assessed as reduction in viral RNA titer at 4 to 8 uM after 24 to 48 hrs by RT-qPCR analysis relative to control; format: functional; how it was run: as §1
Influenza A virus [13] = experiment: Antiviral activity against Influenza A virus (A/udorn/307/1972 H3N2) infected in MDCK cells assessed as inhibition of viral replication at 4 to 8 uM after 24 to 48 hrs by hemagglutination assay; format: functional, organism-based; how it was run: as §2

| Compound | inhibition (Influenza A virus [3]) | inhibition (Influenza A virus [4]) | inhibition (Influenza A virus [5]) | inhibition (Influenza A virus [6]) | other results |
| --- | --- | --- | --- | --- | --- |
| CC(C)/C(=N\NC(=O)c1cc2ccccc2cc1O)c1ccc2c(c1)CCCC2 |  |  |  |  | inhibition (Influenza A virus [1]): Active; inhibition (Influenza A virus [2]): Active |
| O=C(N/N=C(/c1ccc2c(c1)CCCC2)C1CCCC1)c1cc2ccccc2cc1O | Active | Active | Active | Active |  |
| O=C(N/N=C(\CCCCl)c1ccc2c(c1)CCCC2)c1cc2ccccc2cc1O | inactive | inactive | Active | Active |  |
| CCC/C(=N\NC(=O)c1cc2ccccc2cc1O)c1ccc2c(c1)CCCC2 |  |  | Active | Active | inhibition (Influenza A virus [7]): inactive; inhibition (Influenza A virus [8]): inactive |
| CC/C(=N\NC(=O)c1cc2ccccc2cc1O)c1ccc2c(c1)CCCC2 |  |  | Active | Active | inhibition (Influenza A virus [1]): Active; inhibition (Influenza A virus [2]): Active |
| CN(C)CCC/C(=N\NC(=O)c1cc2ccccc2cc1O)c1ccc2c(c1)CCCC2 | inactive | inactive | Active | Active |  |
| O=C(N/N=C(/c1ccc2c(c1)CCCC2)C1CCCCC1)c1cc2ccccc2cc1O | Active | Active |  | Active | inhibition (Influenza A virus [9]): Active; inhibition (Influenza A virus [10]): Active |
| O=C(N/N=C(/c1ccc2c(c1)CCCC2)C1CC1)c1cc2ccccc2cc1O |  |  | Active | Active |  |
| O=C(N/N=C(\c1ccccc1)c1ccc2c(c1)CCCC2)c1cc2ccccc2cc1O |  |  |  |  | Activity (MDCK): Non-toxic; inhibition (Influenza A virus [11]): Active; fold change (FC) (Influenza A virus [12]): 1000; inhibition (Influenza A virus [13]): Active |
